Key:
[1] = target: Beta-lactamase (Enterobacter cloacae) (UniProt P05364); experiment: Irreversible inhibition of Enterobacter cloacae P99 beta-lactamase assessed as second-order rate constant for enzyme-inhibitor complex using cephalothin as substrate by spectrophotometric analysis
Summary of the method: (§1)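 Reactions ran at 25 °C in 20 mM MOPS, pH 7.5, with 0.1% BSA. Time courses: aliquots taken into 300 µM cephalothin, initial rates read at 270 nm. Titrations: 150 nM enzyme with 0–2.0 µM inhibitor, run to completion. Both datasets were fitted together to an acylation/partition scheme, k2 fixed at 100 s⁻¹. k_i = k1/(1 + k2/k3).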

[2] = target: Beta-lactamase (Enterobacter cloacae) (UniProt P05364); experiment: Irreversible inhibition of Enterobacter cloacae P99 beta-lactamase assessed as ratio of K2/K3 using cephalothin as substrate by spectrophotometric analysis; summary of the method: as §1
Beta-lactamase = Beta-lactamase (Enterobacter cloacae, UniProt P05364); experiment: Irreversible inhibition of Enterobacter cloacae P99 beta-lactamase using cephalothin as substrate by spectrophotometric analysis
Beta-lactamase, sequence (P05364 whole entry): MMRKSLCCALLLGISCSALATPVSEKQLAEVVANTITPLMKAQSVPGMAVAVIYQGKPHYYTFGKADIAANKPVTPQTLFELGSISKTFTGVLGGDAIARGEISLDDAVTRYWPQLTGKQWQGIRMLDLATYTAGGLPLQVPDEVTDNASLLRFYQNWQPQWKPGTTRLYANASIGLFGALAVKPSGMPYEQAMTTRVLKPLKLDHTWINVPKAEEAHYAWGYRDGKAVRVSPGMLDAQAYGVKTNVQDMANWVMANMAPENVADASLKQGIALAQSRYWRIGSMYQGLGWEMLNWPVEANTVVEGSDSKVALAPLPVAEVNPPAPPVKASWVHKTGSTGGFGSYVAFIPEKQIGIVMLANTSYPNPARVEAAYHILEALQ
Summary of the method: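 P99 class C β-lactamase (stock concentration by A280, ε 7.1 x 10⁴ M⁻¹cm⁻¹) incubated with inhibitor in 20 mM MOPS pH 7.5, 0.1% BSA, 25 °C. Aliquots diluted 1:50 into 300 μM cephalothin; initial rates followed at 270 nm over time. Titration: 150 nM enzyme with 0–2.0 μM inhibitor to end-point. Time-course and titration data fitted jointly to Scheme 2, k2 fixed at 100 s⁻¹, giving k1, k2/k3 and k_i.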

[3] = target: Beta-lactamase (Enterobacter cloacae) (UniProt P05364); experiment: Binding affinity to Enterobacter cloacae P99 beta-lactamase assessed as increase in molecular weight of enzyme-compound complex by mass-spectra analysis (reference value: 39192 Da)
Summary of the method: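 P99 enzyme was analysed by electrospray MS before and after inactivation. Protein was precipitated with trichloroacetic acid, then the precipitate was washed and dried before analysis.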

Beta-lactamase (Enterobacter cloacae), sequence (P05364 21-381 limits assumed): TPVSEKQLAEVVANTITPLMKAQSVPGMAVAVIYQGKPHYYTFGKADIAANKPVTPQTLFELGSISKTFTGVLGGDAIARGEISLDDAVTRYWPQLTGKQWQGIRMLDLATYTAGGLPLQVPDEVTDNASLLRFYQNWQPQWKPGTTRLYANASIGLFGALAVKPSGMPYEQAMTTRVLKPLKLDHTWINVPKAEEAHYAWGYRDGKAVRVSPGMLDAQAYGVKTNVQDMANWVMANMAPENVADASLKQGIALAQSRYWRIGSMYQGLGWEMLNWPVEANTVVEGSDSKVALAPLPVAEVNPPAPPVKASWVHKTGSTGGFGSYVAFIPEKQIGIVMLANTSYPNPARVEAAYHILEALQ

Row | K [1] | Ratio [2] | second-order inactivation rate constant (k_i) (Beta-lactamase) | Activity [3] [Da] | SMILES | second-order inactivation rate constant (k i) (Beta-lactamase) [M⁻¹ s⁻¹]
1 | 6.1 ×10³ /M/s | 2 | 2 ×10³ /M/s | – | O=C(NOC(=O)Oc1ccccc1)OCc1ccccc1 | –
2 | 3.7 ×10⁴ /M/s | 25 | 1.4 ×10³ /M/s | 26 | O=C(NOC(=O)Oc1ccccc1)OCCc1ccccc1 | –
3 | 3.5 ×10⁴ /M/s | 1.25 | 1.6 ×10⁴ /M/s | – | N[C@H](CCCOC(=O)NOC(=O)Oc1ccccc1)C(=O)O | –
4 | 2.8 ×10⁴ /M/s | 2.3 | 8.5 ×10³ /M/s | 26 | O=C(O)CCCCOC(=O)NOC(=O)Oc1ccccc1 | –
5 | 3.6 ×10³ /M/s | 2.4 | 1.1 ×10³ /M/s | 185 | CCCCOC(=O)NOC(=O)Oc1ccccc1 | –

Row | SMILES | K [1] | Ratio [2] | second-order inactivation rate constant (k_i) (Beta-lactamase) | Activity [3] [Da] | second-order inactivation rate constant (k i) (Beta-lactamase) [M⁻¹ s⁻¹]
6 | N[C@H](Cc1ccc(OC(=O)NOC(=O)Oc2ccccc2)cc1)C(=O)O | 360 M⁻¹ s⁻¹ | < 1 | – | 26 | 180 to 360
